Assay results gathered from unrelated publications.
Each line is one published result; the experiments were not run side by side. ≈ marks a conversion by molar mass, not a printed value.
Organism: Streptococcus pneumoniae

For `O=c1[nH]cc(F)c(=O)[nH]1`, the MBC was 0.25 µg/mL (≈ 1.92 µM) (microbial killing; broth dilution; 48 h).
The MIC of `CN(C)c1ccc(-c2ccc3cc4c(c(O)c3c2)C(=O)C2=C(O)[C@]3(O)C(=O)C(C(N)=O)=C(O)[C@@H](N(C)C)[C@@H]3C[C@@H]2C4)cc1` is reported as 32 µg/mL (≈ 54.8 µM) (microbial growth; broth dilution; ATCC49619).
With `CN(C)c1cc(CNCC(C)(C)C)c(O)c2c1C[C@H]1C[C@H]3[C@H](N(C)C)C(O)=C(C(N)=O)C(=O)[C@@]3(O)C(O)=C1C2=O` the MIC was less than 0.06 µg/mL (microbial growth; 157E).
The MIC90 of `CC[C@H]1OC(=O)[C@H](C)[C@@H](O[C@H]2C[C@@](C)(OC)[C@@H](O)[C@H](C)O2)[C@H](C)[C@@H](O[C@@H]2O[C@H](C)C[C@H](N(C)C)[C@H]2O)[C@](C)(OC)C[C@@H](C)C(=O)[C@H](C)[C@@H](O)[C@]1(C)O` is reported as 256 µg/mL (≈ 342 µM) (microbial growth).
`O=C(O)CN1C(=O)/C(=C/c2ccc(-c3ccc(N(c4ccccc4)c4ccccc4)cc3)cc2)SC1=S` has an MBC of 500 µg/mL (≈ 957 µM) (microbial killing; broth dilution; ATCC49619).
With `CN(C)[C@@H]1C(O)=C(C(N)=O)C(=O)[C@@]2(O)C(O)=C3C(=O)c4c(cc5ccc(-c6cccnc6)cc5c4O)C[C@H]3C[C@@H]12` the MIC was 32 µg/mL (≈ 59.1 µM) (microbial growth; broth dilution; ATCC49619).
The MBC of `COc1cc(Cc2cnc(N)nc2N)cc(OC)c1OC` is reported as 0.25 µg/mL (≈ 0.861 µM) (microbial killing; broth dilution; 48 h).
`O=C(O)CN1C(=O)/C(=C/c2c3ccccc3c(-c3ccc(N(c4ccccc4)c4ccccc4)cc3)c3ccccc23)NC1=S` has an MBC of greater than 1000 µg/mL (microbial killing; broth dilution; ATCC49619).
